How the values were obtained:
Glycine max = test: Phytotoxicity against Glycine max (soybean) plant assessed as growth inhibition at 300 g of active ingredient/ha administered using post-emergence treatment measured 30 days post treatment protocol under greenhouse conditions; type: organism-based; details: in vivo, other, 720 h
In short: (§1)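 Compounds were formulated as 100 g/L emulsified concentrates in DMF with TW-80 as emulsifier, then diluted with water to the required concentration. They were applied postemergence to pot-grown plants in a greenhouse. The soil was clay, pH 6.5, with 1.6% organic matter, 37.3% clay particles and CEC 12.1 mol/kg. Sulfentrazone served as the reference control.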

Eclipta prostrata [1] = test: Herbicidal activity against Eclipta prostrata assessed as growth inhibition at 37.5 g of active ingredient/ha administered using post-emergence treatment measured 15 days post treatment protocol under greenhouse conditions; type: functional
In short: (§2)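 Test agents were formulated as 100 g/L emulsified concentrates (DMF solvent, TW-80 emulsifier), diluted with water and sprayed postemergence on pot-grown weeds. Seeds were sown 1-3 cm deep in clay soil (pH 6.5, 1.6% organic matter, 37.3% clay, CEC […]) and grown at 15–30 °C in a greenhouse. Dicots were treated at the two-leaf stage. Untreated and DMF-treated plants served as controls. Activity was scored visually 15 days after treatment.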

Gossypium hirsutum [2] = test: Phytotoxicity against Gossypium hirsutum (cotton) plant assessed as growth inhibition at 300 g of active ingredient/ha administered using post-emergence treatment measured 30 days post treatment protocol under greenhouse conditions; type: organism-based; details: in vivo, other, 720 h; in short: as §1
[3] = Phytotoxicity against Oryza sativa (rice) plant assessed as growth inhibition at 450 g of active ingredient/ha administered using post-emergence treatment measured 30 days post treatment protocol under greenhouse conditions; type: organism-based; details: in vivo, read-out: GI; in short: as §1
Gossypium hirsutum [4] = test: Phytotoxicity against Gossypium hirsutum (cotton) plant assessed as growth inhibition at 450 g of active ingredient/ha administered using post-emergence treatment measured 30 days post treatment protocol under greenhouse conditions; type: organism-based; details: in vivo, other, 720 h; in short: as §1
Gossypium hirsutum [5] = test: Phytotoxicity against Gossypium hirsutum (cotton) plant assessed as growth inhibition at 150 g of active ingredient/ha administered using post-emergence treatment measured 30 days post treatment protocol under greenhouse conditions; type: organism-based; details: in vivo, other, 720 h; in short: as §1
Cerastium arvense [6] = test: Herbicidal activity against Cerastium arvense assessed as growth inhibition at 75 g of active ingredient/ha administered using post-emergence treatment measured 15 days post treatment protocol under greenhouse conditions; type: functional; in short: as §2
Zea mays = test: Phytotoxicity against Zea mays (maize) plant assessed as growth inhibition at 150 g of active ingredient/ha administered using post-emergence treatment measured 30 days post treatment protocol under greenhouse conditions; type: organism-based; details: in vivo, other, 720 h; in short: as §1
Triticum aestivum [7] = test: Phytotoxicity against Triticum aestivum (wheat) plant assessed as growth inhibition at 150 g of active ingredient/ha administered using post-emergence treatment measured 30 days post treatment protocol under greenhouse conditions; type: organism-based; details: in vivo, other, 720 h; in short: as §1
[8] = Phytotoxicity against Glycine max (soybean) plant assessed as growth inhibition at 75 g of active ingredient/ha administered using post-emergence treatment measured 30 days post treatment protocol under greenhouse conditions; type: organism-based; details: in vivo, read-out: GI; in short: as §1
Brassica juncea [9] = test: Herbicidal activity against Brassica juncea assessed as growth inhibition at 37.5 g of active ingredient/ha administered using post-emergence treatment measured 15 days post treatment protocol under greenhouse conditions; type: functional; in short: as §2
Brassica juncea [10] = test: Herbicidal activity against Brassica juncea assessed as growth inhibition at 75 g of active ingredient/ha administered using post-emergence treatment measured 15 days post treatment protocol under greenhouse conditions; type: functional; in short: as §2
Brassica napus [11] = test: Phytotoxicity against Brassica napus (oilseed rape) assessed as growth inhibition at 450 g of active ingredient/ha administered using post-emergence treatment measured 30 days post treatment protocol under greenhouse conditions; type: organism-based; details: in vivo, other, 720 h; in short: as §1
Setaria viridis [12] = test: Herbicidal activity against Setaria viridis (green foxtail) assessed as growth inhibition at 150 g of active ingredient/ha administered using post-emergence treatment measured 15 days post treatment protocol under greenhouse conditions; type: functional; in short: as §2
[13] = Phytotoxicity against Triticum aestivum (wheat) plant assessed as growth inhibition at 75 g of active ingredient/ha administered using post-emergence treatment measured 30 days post treatment protocol under greenhouse conditions; type: organism-based; details: in vivo, read-out: GI; in short: as §1
Eclipta prostrata [14] = test: Herbicidal activity against Eclipta prostrata assessed as growth inhibition at 75 g of active ingredient/ha administered using post-emergence treatment measured 15 days post treatment protocol under greenhouse conditions; type: functional; in short: as §2
Digitaria sanguinalis [15] = test: Herbicidal activity against Digitaria sanguinalis (hairy crabgrass) assessed as growth inhibition at 150 g of active ingredient/ha administered using post-emergence treatment measured 15 days post treatment protocol under greenhouse conditions; type: functional; in short: as §2
[16] = Phytotoxicity against Oryza sativa (rice) plant assessed as growth inhibition at 300 g of active ingredient/ha administered using post-emergence treatment measured 30 days post treatment protocol under greenhouse conditions; type: organism-based; details: in vivo, read-out: GI; in short: as §1
Cerastium arvense [17] = test: Herbicidal activity against Cerastium arvense assessed as growth inhibition at 150 g of active ingredient/ha administered using post-emergence treatment measured 15 days post treatment protocol under greenhouse conditions; type: functional; in short: as §2
Senna tora [18] = test: Herbicidal activity against Senna tora assessed as growth inhibition at 75 g of active ingredient/ha administered using post-emergence treatment measured 15 days post treatment protocol under greenhouse conditions; type: functional; in short: as §2
Chenopodium album = test: Herbicidal activity against Chenopodium album assessed as growth inhibition at 37.5 g of active ingredient/ha administered using post-emergence treatment measured 15 days post treatment protocol under greenhouse conditions; type: functional; in short: as §2
Triticum aestivum [19] = test: Phytotoxicity against Triticum aestivum (wheat) plant assessed as growth inhibition at 300 g of active ingredient/ha administered using post-emergence treatment measured 30 days post treatment protocol under greenhouse conditions; type: organism-based; details: in vivo, other, 720 h; in short: as §1
Digitaria sanguinalis [20] = test: Herbicidal activity against Digitaria sanguinalis (hairy crabgrass) assessed as growth inhibition at 37.5 g of active ingredient/ha administered using post-emergence treatment measured 15 days post treatment protocol under greenhouse conditions; type: functional; in short: as §2
Brassica napus [21] = test: Phytotoxicity against Brassica napus (oilseed rape) assessed as growth inhibition at 300 g of active ingredient/ha administered using post-emergence treatment measured 30 days post treatment protocol under greenhouse conditions; type: organism-based; details: in vivo, other, 720 h; in short: as §1
Setaria viridis [22] = test: Herbicidal activity against Setaria viridis (green foxtail) assessed as growth inhibition at 37.5 g of active ingredient/ha administered using post-emergence treatment measured 15 days post treatment protocol under greenhouse conditions; type: functional; in short: as §2
[23] = Phytotoxicity against Gossypium hirsutum (cotton) plant assessed as growth inhibition at 75 g of active ingredient/ha administered using post-emergence treatment measured 30 days post treatment protocol under greenhouse conditions; type: organism-based; details: in vivo, read-out: GI; in short: as §1
Setaria viridis [24] = test: Herbicidal activity against Setaria viridis (green foxtail) assessed as growth inhibition at 75 g of active ingredient/ha administered using post-emergence treatment measured 15 days post treatment protocol under greenhouse conditions; type: functional; in short: as §2
Brassica juncea [25] = test: Herbicidal activity against Brassica juncea assessed as growth inhibition at 150 g of active ingredient/ha administered using post-emergence treatment measured 15 days post treatment protocol under greenhouse conditions; type: functional; in short: as §2
Portulaca oleracea = test: Herbicidal activity against Portulaca oleracea assessed as growth inhibition at 75 g of active ingredient/ha administered using post-emergence treatment measured 15 days post treatment protocol under greenhouse conditions; type: functional; in short: as §2
Senna tora [26] = test: Herbicidal activity against Senna tora assessed as growth inhibition at 37.5 g of active ingredient/ha administered using post-emergence treatment measured 15 days post treatment protocol under greenhouse conditions; type: functional; in short: as §2
[27] = Phytotoxicity against Zea mays (maize) plant assessed as growth inhibition at 75 g of active ingredient/ha administered using post-emergence treatment measured 30 days post treatment protocol under greenhouse conditions; type: organism-based; details: in vivo, read-out: GI; in short: as §1

Compound: CCS(=O)(=O)Nc1cc(-n2nc(C)n(Cc3ccccc3/C(=N\OC)C(=O)OC)c2=O)c(F)cc1Cl
- Activity (Glycine max): Toxic
- growth inhibition (GI) (Eclipta prostrata [1]): >80%
- Activity (Gossypium hirsutum [2]): Toxic
- inhibition at 720 h [3]: 10%
- Activity (Gossypium hirsutum [4]): Toxic
- Activity (Gossypium hirsutum [5]): Toxic
- growth inhibition (GI) (Cerastium arvense [6]): 100%
- Activity (Zea mays): Toxic
- Activity (Triticum aestivum [7]): Toxic
- inhibition at 720 h [8]: 60%
- growth inhibition (GI) (Brassica juncea [9]): >80%
- growth inhibition (GI) (Brassica juncea [10]): >80%
- Activity (Brassica napus [11]): Toxic
- growth inhibition (GI) (Setaria viridis [12]): 50%
- inhibition at 720 h [13]: 40%
- growth inhibition (GI) (Eclipta prostrata [14]): >80%
- growth inhibition (GI) (Digitaria sanguinalis [15]): 50%
- inhibition at 720 h [16]: 0%
- growth inhibition (GI) (Cerastium arvense [17]): 100%
- growth inhibition (GI) (Senna tora [18]): >80%
- growth inhibition (GI) (Chenopodium album): 50%
- Activity (Triticum aestivum [19]): Toxic
- growth inhibition (GI) (Digitaria sanguinalis [20]): 50%
- Activity (Brassica napus [21]): Toxic
- growth inhibition (GI) (Setaria viridis [22]): <50%
- inhibition at 720 h [23]: 60%
- growth inhibition (GI) (Setaria viridis [24]): <50%
- growth inhibition (GI) (Brassica juncea [25]): >80%
- growth inhibition (GI) (Portulaca oleracea): 100%
- growth inhibition (GI) (Senna tora [26]): 50%
- inhibition at 720 h [27]: 40%

Reference: ChEMBL document CHEMBL3046880, “Syntheses and herbicidal activities of novel triazolinone derivatives” (J Agric Food Chem, 2008)
